In ChEMBL document CHEMBL4265879, “Novel, potent, selective and brain penetrant vasopressin 1b receptor antagonists” (Bioorg Med Chem Lett, 2018):

What was measured:
Vasopressin V1b receptor = molecular target: T1, Vasopressin V1b receptor (Homo sapiens, UniProt P47901); test: Displacement of [3H]AVP from human vasopressin V1b receptor expressed in CHO cell membranes after 60 mins by TopCount microplate scintillation counting method
T1 sequence (P47901 whole entry): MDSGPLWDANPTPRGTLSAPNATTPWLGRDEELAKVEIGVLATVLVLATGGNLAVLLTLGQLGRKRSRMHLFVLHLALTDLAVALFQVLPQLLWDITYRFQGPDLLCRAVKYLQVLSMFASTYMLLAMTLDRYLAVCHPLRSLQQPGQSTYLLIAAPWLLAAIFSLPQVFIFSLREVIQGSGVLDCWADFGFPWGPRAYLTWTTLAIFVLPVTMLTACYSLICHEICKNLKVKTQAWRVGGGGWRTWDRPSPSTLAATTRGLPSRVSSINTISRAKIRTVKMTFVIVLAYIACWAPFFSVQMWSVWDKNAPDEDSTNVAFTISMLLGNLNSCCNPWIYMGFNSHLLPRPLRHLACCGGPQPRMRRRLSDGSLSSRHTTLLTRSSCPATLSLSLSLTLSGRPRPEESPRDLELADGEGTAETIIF

Cytochrome P450 3A4 = Cytochrome P450 3A4 (Homo sapiens, UniProt P08684); test: Inhibition of CYP3A4 in human liver microsomes in presence of NADPH and Luciferin BE 50; type: ADME
Cytochrome P450 3A4, sequence (P08684 whole entry): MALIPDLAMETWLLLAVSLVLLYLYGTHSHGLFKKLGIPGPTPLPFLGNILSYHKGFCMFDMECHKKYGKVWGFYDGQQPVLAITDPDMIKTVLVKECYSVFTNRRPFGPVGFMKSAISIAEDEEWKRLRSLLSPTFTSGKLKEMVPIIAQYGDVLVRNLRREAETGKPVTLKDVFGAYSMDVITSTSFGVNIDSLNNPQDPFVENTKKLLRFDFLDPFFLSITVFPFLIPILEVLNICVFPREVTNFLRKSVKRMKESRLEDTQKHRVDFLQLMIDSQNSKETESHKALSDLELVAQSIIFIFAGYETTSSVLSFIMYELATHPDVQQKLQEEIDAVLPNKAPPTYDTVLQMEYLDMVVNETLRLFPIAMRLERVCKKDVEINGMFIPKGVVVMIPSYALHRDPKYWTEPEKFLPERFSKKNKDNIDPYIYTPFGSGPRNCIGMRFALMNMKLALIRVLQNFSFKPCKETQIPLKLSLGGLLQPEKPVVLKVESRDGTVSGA
Outline: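 CYP3A4 inhibition by co-incubation in human liver microsomes with NADPH and luciferin-BE substrate, with 0.03 mg/mL noted. Result expressed as IC50.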

Homo sapiens [1] = species on record: Homo sapiens; test: Selectivity index, ratio of Ki for human vasopressin V1a receptor to Ki for human vasopressin V1b receptor
Outline: (§1)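 Selectivity was calculated from human receptor Ki values as Ki hOT/Ki hV1b or Ki hV1a/Ki hV1b. Each Ki is the mean of at least two experiments (MSR 2.8).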

Homo sapiens [2] = species on record: Homo sapiens; test: Selectivity index, ratio of Ki for human oxytocin receptor to Ki for human vasopressin V1b receptor; outline: as §1
[3] = Intrinsic clearance in human liver microsomes; type: ADME, microsome; conditions: read-out: CLH
Outline: (§2)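 Intrinsic clearance was measured in human and rat liver microsomes, in µL/min/mg. Values are means of at least two experiments.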

[4] = Intrinsic clearance in rat liver microsomes; type: ADME, microsome; conditions: read-out: CLH; outline: as §2
[5] = Ratio of AUC in rat brain to plasma at 10 mg/kg, ip measured after 8 hrs; type: ADME, organism-based; conditions: read-out: Ratio AUC
Outline: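 Rats were dosed 10 mg/kg intraperitoneally. Brain and plasma AUC were taken over an 8 h period, and the brain:plasma ratio was calculated from them.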

[6] = Clearance in rat plasma at 2 mg/kg, iv; type: ADME, organism-based
Outline: (§3)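 Rat PK after a 2 mg/kg intravenous dose. Plasma clearance (L/h/kg), terminal half-life (h) and steady-state volume of distribution (L/kg) were derived.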

[7] = Volume of distribution at steady state in rat at 2 mg/kg, iv; type: ADME, organism-based; conditions: in vivo, read-out: Vdss; outline: as §3
[8] = Elimination half life in rat at 2 mg/kg, iv; type: ADME, organism-based; conditions: in vivo, read-out: beta t1/2 (converted); outline: as §3
[9] = Oral bioavailability in rat at 5 mg/kg; type: ADME, organism-based; conditions: in vivo
Outline: (§4)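 Rat oral dosing, at 10 or 5 mg/kg depending on compound. Oral bioavailability (%) was calculated.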

[10] = Oral bioavailability in rat at 10 mg/kg; type: ADME, organism-based; conditions: in vivo; outline: as §4
Rattus norvegicus [11] = test: Antidepressant like activity in Sprague-Dawley rat assessed as climbing time at 3 mg/kg, ip administered at 24, 4 and 0.5 hrs prior to test by forced swimming test; type: functional
Outline: (§5)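 Rat forced swim test. Drug given intraperitoneally at 3 mg/kg, dosed 24, 4 and 0.5 h before testing. Floating, swimming and climbing times were scored. Nomifensine served as positive control. Data reported as mean ± SEM.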

Rattus norvegicus [12] = test: Antidepressant like activity in Sprague-Dawley rat assessed as swimming time at 3 mg/kg, ip administered at 24, 4 and 0.5 hrs prior to test by forced swimming test; type: functional; outline: as §5
Rattus norvegicus [13] = test: Antidepressant like activity in Sprague-Dawley rat assessed as floating time at 3 mg/kg, ip administered at 24, 4 and 0.5 hrs prior to test by forced swimming test; type: functional; outline: as §5

Row | Compound | Ki (Vasopressin V1b receptor) [µM] | Ratio Ki (Homo sapiens [1]) | Ratio Ki (Homo sapiens [2]) | microsomal CLint [3] [µL/min/mg] | microsomal CLint [4] [µL/min/mg] | also measured
1 | CCOc1nc(Cl)ccc1C1(N2CCN(c3ccnc(C)c3)CC2)C(=O)N(S(=O)(=O)c2ccc(OC)cn2)c2ccc(C#N)cc21 (racemic) [listing 1 of 2 here] | 0.0013 | – | – | – | – | IC50 (Cytochrome P450 3A4): 1.2 µM
2 | COc1ccc(S(=O)(=O)N2C(=O)C(c3ccccc3OC)(N3CCN(c4cccnc4)CC3)c3cc(Cl)ccc32)cc1 (stereo not given) | 0.104 | – | – | – | – | –
3 | COc1ccccc1C1(N2CCN(c3cccnc3)CC2)C(=O)N(S(=O)(=O)c2ccccc2OC)c2ccc(Cl)cc21 (stereo not given) | 0.047 | – | – | 93 | 442 | –
4 | COc1ccc(S(=O)(=O)N2C(=O)C(c3ccccc3OC)(N3CCN(c4cccnc4)CC3)c3cc(Cl)ccc32)c(OC)c1 (stereo not given) | 0.018 | 0.8 | 0.9 | 41 | 348 | –
5 | COc1ccccc1C1(N2CCN(c3cccnc3)CC2)C(=O)N(S(=O)(=O)c2ccccc2)c2ccc(Cl)cc21 (stereo not given) | 0.233 | – | – | – | – | –
6 | COc1ccc(S(=O)(=O)N2C(=O)C(c3cccnc3OC)(N3CCNC(=O)C3)c3cc(Cl)ccc32)c(OC)c1 (stereo not given) | 1.34 | – | – | – | – | –
7 | COc1ccccc1C1(N2CCN(c3cccnc3)CC2)C(=O)N(S(=O)(=O)c2cccc3cccnc23)c2ccc(Cl)cc21 (stereo not given) | 0.008 | 3 | 10 | 360 | 359 | –
8 | COc1ncccc1C1(N2CCN(c3cccnc3)CC2)C(=O)N(S(=O)(=O)c2cccc3cccnc23)c2ccc(C#N)cc21 (stereo not given) | 0.0302 | 0.9 | 3 | 326 | 113 | –
9 | COc1ccc(S(=O)(=O)N2C(=O)C(c3cccnc3OC)(N3CCN(c4cccnc4)C(=O)C3)c3cc(Cl)ccc32)c(OC)c1 (stereo not given) | 0.082 | 1 | – | 196 | 291 | –
10 | COc1ccc(S(=O)(=O)N2C(=O)C(c3cccnc3OC)(N3CCN(c4cccnc4)CC3)c3cc(Cl)ccc32)c(OC)c1 (stereo not given) | 0.045 | 0.1 | – | 19 | 84 | –
11 | COc1ccc(S(=O)(=O)N2C(=O)C(c3cccnc3OC)(N3CCN(C)C(=O)C3)c3cc(Cl)ccc32)c(OC)c1 (stereo not given) | 0.192 | – | – | 99 | 113 | –
12 | COc1ccc(S(=O)(=O)N2C(=O)C(c3cccnc3OC)(N3CCN(C)C(=O)[C@H]3C)c3cc(Cl)ccc32)c(OC)c1 (stereo not given in full) | 0.041 | 1 | – | 51 | 78 | –
13 | COc1ncccc1C1(N2CCN(c3cccnc3)CC2)C(=O)N(S(=O)(=O)c2cccc3cccnc23)c2ccc(Cl)cc21 (stereo not given) | 0.0152 | 0.5 | 2 | 554 | 156 | –

Continued, in another order:

Row | Ki (Vasopressin V1b receptor) [µM] | Ratio Ki (Homo sapiens [1]) | Ratio Ki (Homo sapiens [2]) | microsomal CLint [3] [µL/min/mg] | microsomal CLint [4] [µL/min/mg] | Compound | also measured
14 | – | 125 | 69 | – | – | CCOc1nc(Cl)ccc1C1(N2CCN(c3ccnc(C)c3)CC2)C(=O)N(S(=O)(=O)c2ccc(OC)cn2)c2ccc(C#N)cc21 (racemic) [listing 2 of 2 here] | –
15 | 0.084 | – | – | 77 | 168 | CCOc1ncccc1C1(N2CCN(c3ccncc3)CC2)C(=O)N(S(=O)(=O)c2ccc(OC)cc2OC)c2ccc(C#N)cc21 (stereo not given) | –
16 | 0.036 | – | – | 43 | 83 | CCOc1ccccc1C1(N2CCN(c3ccncc3)CC2)C(=O)N(S(=O)(=O)c2ccc(OC)cc2OC)c2ccc(C#N)cc21 (stereo not given) | –
17 | 0.0009 | – | – | 7 | 22 | CCOc1nc(Cl)ccc1C1(N2CCN(c3ccnc(C)c3)CC2)C(=O)N(S(=O)(=O)c2ccc(OC)cn2)c2ccc(C#N)cc21 (single isomer, unassigned; (+)) [listing 1 of 2 here] | Kp at 8 h [5]: 1; clearance [6]: 15 mL/min/kg; Vd [7]: 12 L/kg; IC50 (Cytochrome P450 3A4): 2 µM; half-life [8]: > 6 h; bioavailability [9]: 37%
18 | 0.032 | – | 15 | 93 | 118 | CCOc1ccc(OC)cc1C1(N2CCN(c3ccncc3)CC2)C(=O)N(S(=O)(=O)c2ccc(OC)cc2)c2ccc(C#N)cc21 (stereo not given) | –
19 | 0.01 | 34 | 3 | 63 | 34 | CCOc1cc(OC)ccc1C1(N2CCN(c3ccncc3)CC2)C(=O)N(S(=O)(=O)c2ccc(OC)cc2OC)c2ccc(C#N)cc21 (stereo not given) | –
20 | 0.009 | 39 | 21 | 131 | 119 | CCOc1ccc(OC)cc1C1(N2CCN(c3ccncc3)CC2)C(=O)N(S(=O)(=O)c2ccc(F)c3cccnc23)c2ccc(C#N)cc21 (stereo not given) | –
21 | 0.045 | – | – | 23 | – | CCOc1nc(Cl)ccc1C1(N2CCN(c3ccncc3)CC2)C(=O)N(S(=O)(=O)c2ccc(OC)cc2OC)c2ccc(C#N)cc21 (stereo not given) | –
22 | 0.0585 | – | – | 43 | 296 | COc1ccc(S(=O)(=O)N2C(=O)C(c3ccccc3OC)(N3CCN(c4ccncc4)CC3)c3cc(C#N)ccc32)c(OC)c1 (stereo not given) | –
23 | 0.013 | 2 | 2 | 50 | 58 | COc1ccc(S(=O)(=O)N2C(=O)C(c3cc(OC)ccc3OC)(N3CCN(c4ccncc4)CC3)c3cc(C#N)ccc32)c(OC)c1 (stereo not given) | –
24 | 0.002 | 84 | 4 | 33 | 15 | CCOc1ccc(OC)cc1C1(N2CCN(c3ccncc3)CC2)C(=O)N(S(=O)(=O)c2ccc(OC)c3cccnc23)c2ccc(C#N)cc21 (stereo not given) | –
25 | 0.021 | 21 | 6 | 23 | 41 | CCOc1ccc(OC)cc1C1(N2CCN(c3ccncc3)CC2)C(=O)N(S(=O)(=O)c2ccc(OC)cc2OC)c2ccc(C#N)cc21 (stereo not given) | Kp at 8 h [5]: 1.1; clearance [6]: 11.7 mL/min/kg; bioavailability [10]: 22%; Vd [7]: 2.9 L/kg; half-life [8]: 3.4 h
26 | 0.002 | 216 | 230 | 45 | 290 | CCOc1ccc(OC)cc1C1(N2CCN(c3ccncc3)CC2)C(=O)N(S(=O)(=O)c2ccc(OC)cn2)c2ccc(C#N)cc21 (stereo not given) | –
27 | – | 78 | 65 | – | – | CCOc1nc(Cl)ccc1C1(N2CCN(c3ccnc(C)c3)CC2)C(=O)N(S(=O)(=O)c2ccc(OC)cn2)c2ccc(C#N)cc21 (single isomer, unassigned; (+)) [listing 2 of 2 here] | –
28 | 0.0011 | 325 | 201 | 39 | 63 | CCOc1nc(Cl)ccc1C1(N2CCN(c3ccncc3)CC2)C(=O)N(S(=O)(=O)c2ccc(OC)cn2)c2ccc(C#N)cc21 (stereo not given) | IC50 (Cytochrome P450 3A4): 0.1 µM
29 | 0.005 | 79 | 34 | 170 | 210 | CCOc1ccc(OC)cc1C1(N2CCN(c3ccncc3)CC2)C(=O)N(S(=O)(=O)c2cccc3cccnc23)c2ccc(C#N)cc21 (stereo not given) | Kp at 8 h [5]: 1.4; clearance [6]: 46.7 mL/min/kg; bioavailability [10]: 18%; Vd [7]: 10 L/kg; Time (Rattus norvegicus [11]): 125.69 s; Time (Rattus norvegicus [12]): 12.46 s; Time (Rattus norvegicus [13]): 159.15 s; half-life [8]: 2.4 h
